Measurements of several laboratories.
Protocols differ between the studies behind these lines.
Target: Tyrosine-protein kinase Fyn (FYN, Homo sapiens, UniProt P06241)

CC(C)(C)c1cc(C=C(C#N)C#N)cc(Br)c1O  remaining activity (enzyme activity, inhibitor; 0.5 µM): 67.2%
Cc1nn(C)cc1-c1nc2c(N3CCN(Cc4ccc(Cl)cc4)CC3)c(Cl)cnc2[nH]1  remaining binding (binding, competition with immobilised ligand; 1 µM): 100%
O=c1[nH]c2ccccc2n1C1CCN(Cc2ccc(-c3[nH]c4cc5ncnc5cc4nc3-c3ccccc3)cc2)CC1  remaining signal (cell-free assay; 0.5 µM): 101%
Cn1cc(-c2cccc(N3CCc4c(sc5c4CC(C)(C)C5)C3=O)c2CO)cc(Nc2ccncn2)c1=O  inhibition (enzyme activity, inhibitor; 1 µM): 6%
Nc1ncc(-c2nc(N3CCOCC3)nc(N3CCOCC3)n2)c(C(F)F)n1  remaining binding (binding, competition with immobilised ligand; 10 µM): 100%
Cn1cc(-c2cc(F)cc(N3CCn4c(cc5c4CCCC5)C3=O)c2CO)cc(Nc2ccc(N3CCN(C4COC4)CC3)cn2)c1=O  inhibition (enzyme activity, inhibitor; 0.1 µM): 8%
Cn1cncc1[C@](O)(COc1ccc(C#N)cc1-c1ccc(OC(F)(F)F)cc1)c1ccc(C#N)cc1  remaining binding (cell-free assay, competition with immobilised ligand; 1 µM): 100%
Cc1ncc(C)n2nc(/C=C/c3nc(N4CCCC4)cc(N4CCOCC4)n3)nc12  inhibition (enzyme activity, inhibitor; 10 µM): 9%
C#Cc1n[nH]c2c(-c3cn([C@@H](C)c4ccccc4)c(=O)[nH]c3=O)cc(F)cc12  inhibition (enzyme activity, inhibitor; 0.1 µM): 0.7%
O=C(Nc1cccnn1)N1CCN([C@@H]2CCOc3cc(C(F)(F)F)ccc32)CC1  inhibition (enzyme activity, inhibitor; 20 µM): 0%
C#Cc1n[nH]c2c(-c3cn([C@@H](C)c4ccccn4)c(=O)[nH]c3=O)cc(F)cc12  inhibition (enzyme activity, inhibitor; 0.1 µM): 1.4%
N#CC1(c2ccccn2)CCN(Cc2cc(C(=O)O)c(=O)n3ccccc23)CC1  remaining binding (cell-free assay, competition with immobilised ligand; 1 µM): 99%
COc1ncccc1-c1cnn2ccc(N3CCN(C(=O)OC(C)C)CC3)nc12  remaining binding (binding, competition with immobilised ligand; 1 µM): 49%
